Results from ChEMBL document CHEMBL1132135, “Potent, orally absorbed glucagon receptor antagonists” (Bioorg Med Chem Lett, 1999).

Experiments:
[1] = molecular target: T1, Glucagon receptor (Mus musculus, UniProt Q61606); experiment: Binding affinity towards glucagon receptor determined by reduction in binding of 125 I-glucagon to the murine glucagon receptor (mGLUR) expressed on CHO cells in presence of Mg+2; format: cell-based
Summary of the method: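 Mg2+ added at 5 mM, a physiological level, to the binding medium. IC50 reported in µM, with the number of determinations noted; where no IC50 was reached, percent inhibition is given at a single tested concentration.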

[2] = Concentration in plasma (portal) following oral dose in rats at 1 hr; format: ADME, organism-based; conditions: rat
Summary of the method: (§1)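 Fasted male Sprague-Dawley rats (300-400 g) were gavaged at 3.0 mg/kg, using a 0.3 mg/mL solution in 5% PEG-400/5% Tween-80/90% water at 10 mL/kg. At each time point animals were CO2-anesthetized. Portal vein blood was drawn first, then cardiac puncture at sacrifice. Samples were heparinized, held at 0 °C for up to 2 h, then centrifuged. Plasma proteins were precipitated with acetonitrile and analyzed by LC/MS/MS.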

[3] = Concentration in plasma (systemic) following oral dose in rats at 1 hr; format: ADME, organism-based; conditions: rat; summary of the method: as §1
[4] = molecular target: T1, Glucagon receptor; experiment: Binding affinity towards glucagon receptor determined by reduction in binding of [125I]glucagon to the murine glucagon receptor (GGR) expressed on CHO cells in absence of Mg+2; format: cell-based
[5] = Concentration in plasma (systemic) following oral dose in mouse at 4 hr; format: ADME, organism-based
Summary of the method: (§2)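 Oral gavage in CD1 mice at 50 mg/kg, vehicle 5% PEG-400/5% Tween-80/90% water, 10 mL/kg. At each time point mice were CO2-anesthetized and bled by cardiac puncture at sacrifice. Samples were heparinized, kept at 0 °C for up to 2 h, then centrifuged to plasma. Plasma proteins were precipitated with acetonitrile and analyzed by HPLC.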

[6] = Concentration in plasma (systemic) following oral dose in mouse at 6 hr; format: ADME, organism-based; summary of the method: as §2
[7] = Concentration in plasma (systemic) following oral dose in mouse at 24 hr; format: ADME, organism-based; summary of the method: as §2
[8] = Concentration in plasma (portal) following oral dose in rats at 0.25 hr; format: ADME, organism-based; conditions: rat; summary of the method: as §1
[9] = Concentration in plasma (systemic) following oral dose in rats at 2 hr; format: ADME, organism-based; conditions: rat; summary of the method: as §1
[10] = Selectivity ratio between the binding value of human glucagon receptor (GGR) with Mg+2 and the value of p38 kinase
[11] = molecular target: T2, Glucagon receptor (Homo sapiens, UniProt P47871); experiment: Binding affinity towards glucagon receptor determined by reduction in binding of [125I]glucagon to the human glucagon receptor (GGR) expressed on CHO cells in presence of Mg+2; format: cell-based
T2 sequence (P47871 whole entry): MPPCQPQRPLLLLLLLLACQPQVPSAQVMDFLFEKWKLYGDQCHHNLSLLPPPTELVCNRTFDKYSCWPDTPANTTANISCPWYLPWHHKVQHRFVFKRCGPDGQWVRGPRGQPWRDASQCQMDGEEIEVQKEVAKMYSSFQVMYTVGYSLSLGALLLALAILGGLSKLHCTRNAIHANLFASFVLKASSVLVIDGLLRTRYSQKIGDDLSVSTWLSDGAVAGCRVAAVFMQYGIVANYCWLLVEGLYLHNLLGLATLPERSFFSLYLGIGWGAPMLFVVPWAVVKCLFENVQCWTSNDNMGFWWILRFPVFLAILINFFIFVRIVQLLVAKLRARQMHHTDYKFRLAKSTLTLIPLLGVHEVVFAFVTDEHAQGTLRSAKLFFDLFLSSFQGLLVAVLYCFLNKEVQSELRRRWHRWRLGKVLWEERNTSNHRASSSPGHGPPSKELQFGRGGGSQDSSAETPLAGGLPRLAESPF
Summary of the method: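 Radioligand binding to the glucagon receptor was run with 5 mM Mg2+ added, described as a physiological concentration.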

[12] = Concentration in plasma (systemic) following oral dose in mouse at 2 hr; format: ADME, organism-based; summary of the method: as §2
[13] = Concentration in plasma (systemic) following oral dose in mouse at 0.25 hr; format: ADME, organism-based; summary of the method: as §2
[14] = Concentration in plasma (systemic) following oral dose in rats at 0.25 hr; format: ADME, organism-based; conditions: rat; summary of the method: as §1
[15] = molecular target: T2, Glucagon receptor; experiment: biochemical; format: cell-based, CHO
[16] = Concentration in plasma (systemic) following oral dose in mouse at 1 hr; format: ADME, organism-based; summary of the method: as §2
[17] = Concentration in plasma (portal) following oral dose in rats at 2 hr; format: ADME, organism-based; conditions: rat; summary of the method: as §1
[18] = molecular target: Mitogen-activated protein kinase 14 (Homo sapiens, UniProt Q16539); experiment: Inhibitory activity against p38-alpha kinase
Chain of Mitogen-activated protein kinase 14 (Q16539 whole entry): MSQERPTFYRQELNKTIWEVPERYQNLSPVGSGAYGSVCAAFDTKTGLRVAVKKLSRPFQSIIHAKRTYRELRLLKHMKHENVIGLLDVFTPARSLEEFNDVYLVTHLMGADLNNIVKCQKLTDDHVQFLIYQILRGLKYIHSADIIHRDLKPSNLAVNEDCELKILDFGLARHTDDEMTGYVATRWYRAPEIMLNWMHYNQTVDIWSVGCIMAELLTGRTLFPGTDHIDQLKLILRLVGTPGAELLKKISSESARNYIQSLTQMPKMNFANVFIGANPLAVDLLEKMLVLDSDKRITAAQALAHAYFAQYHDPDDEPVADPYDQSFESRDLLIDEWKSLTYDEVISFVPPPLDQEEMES

[19] = molecular target: T1, Glucagon receptor; experiment: Binding affinity towards glucagon receptor determined by reduction in binding of 125 I-glucagon to the murine glucagon receptor (mGLUR) expressed on CHO cells in absence of Mg; format: cell-based
[20] = molecular target: Glucagon receptor (Mus musculus) (UniProt Q61606); experiment: Binding affinity towards glucagon receptor determined by reduction in binding of 125 I-glucagon to the murine glucagon receptor (mGLUR) expressed on CHO cells in presence of Mg+2 at 1 uM; format: cell-based
Chain of Glucagon receptor (Mus musculus) (Q61606 whole entry): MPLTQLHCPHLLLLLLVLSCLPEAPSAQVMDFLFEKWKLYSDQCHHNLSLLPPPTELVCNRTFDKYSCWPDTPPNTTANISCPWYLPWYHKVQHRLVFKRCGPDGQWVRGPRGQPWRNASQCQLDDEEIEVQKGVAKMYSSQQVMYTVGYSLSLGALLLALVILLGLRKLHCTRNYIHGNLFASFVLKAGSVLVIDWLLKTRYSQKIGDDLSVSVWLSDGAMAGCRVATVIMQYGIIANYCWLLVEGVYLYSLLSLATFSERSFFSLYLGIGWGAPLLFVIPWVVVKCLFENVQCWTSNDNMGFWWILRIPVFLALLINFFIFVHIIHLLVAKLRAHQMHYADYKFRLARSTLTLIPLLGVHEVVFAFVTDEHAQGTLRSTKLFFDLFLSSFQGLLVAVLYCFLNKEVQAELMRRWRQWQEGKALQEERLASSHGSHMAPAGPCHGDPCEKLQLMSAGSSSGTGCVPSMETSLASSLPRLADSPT

T1 sequence (Q61606 whole entry): as above

CCCOc1ccc(Br)cc1-c1cc(-c2ccc(Cl)cc2)[nH]c1-c1ccncc1
IC50 [1]: 250 nM
concentration at 1 h [2]: 1240 nM
concentration at 1 h [3]: 590 nM
IC50 [4]: 37 nM
concentration at 4 h [5]: 16500 nM
concentration at 6 h [6]: 13100 nM
concentration at 24 h [7]: 700 nM
concentration at 0.25 h [8]: 25 nM
concentration at 2 h [9]: 840 nM
Ratio [10]: 0.12
IC50 [11]: 170 nM
concentration at 2 h [12]: 11700 nM
concentration at 0.25 h [13]: 1700 nM
concentration at 0.25 h [14]: 9 nM
IC50 [15]: 7 nM
concentration at 1 h [16]: 15200 nM
concentration at 2 h [17]: 1400 nM
IC50 [18]: 1440 nM

Clc1ccc(-c2cc(-c3cccc(Br)c3)c(-c3ccncc3)[nH]2)cc1
IC50 [19]: 230 nM
Ratio [10]: 21.2
IC50 [11]: 1700 nM
inhibition [20]: 48%
IC50 [15]: 150 nM
IC50 [18]: 80 nM
